Source: PMC6911266 (Nature, 2019)
Numbering of substitutions follows the chain as printed. “And” between values parts separate entries of the source, which are not always exact repeats. Equal entries are not always repeated.

Key:
[1] = tested on: P. falciparum WT (3D7) parasite line; assay: Parasite drug susceptibility assay; assay type: cell-based, Plasmodium falciparum; conditions: Plasmodium falciparum, 3D7, 72 h
Procedure, shortened: (§1)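 Asynchronous asexual blood-stage parasites were seeded at 0.3% parasitemia and 1% hematocrit into 2-fold, 10-point test compound dilutions. Incubation was 72 h at 37°C under 5% O2/5% CO2/90% N2. Final parasitemia was read by flow cytometry. IC50 came from nonlinear regression, 4 independent assays in duplicate, with two-tailed Mann-Whitney U tests.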

PfCRT Dd2 = target: T1, PfCRT Dd2 (Plasmodium falciparum, UniProt Q9N623, A220S/I356T/K76T/M74I/N326S/N75E/Q271E/R371I); assay: Transport; assay type: biochemical; conditions: for transport activity (in words): proteoliposomes
T1 sequence (Q9N623 1-424 M74I/N75E/K76T/A220S/Q271E/N326S/I356T/R371I): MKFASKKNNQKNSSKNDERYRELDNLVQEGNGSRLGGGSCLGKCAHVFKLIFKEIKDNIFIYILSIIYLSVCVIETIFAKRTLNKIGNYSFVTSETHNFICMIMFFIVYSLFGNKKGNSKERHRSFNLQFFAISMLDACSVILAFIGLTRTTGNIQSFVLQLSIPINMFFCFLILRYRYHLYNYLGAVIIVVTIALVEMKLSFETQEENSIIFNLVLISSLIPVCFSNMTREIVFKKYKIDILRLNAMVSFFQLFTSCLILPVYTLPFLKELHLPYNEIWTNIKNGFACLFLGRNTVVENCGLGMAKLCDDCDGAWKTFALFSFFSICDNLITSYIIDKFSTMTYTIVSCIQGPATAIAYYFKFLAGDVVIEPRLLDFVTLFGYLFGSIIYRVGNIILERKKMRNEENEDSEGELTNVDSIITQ

[2] = tested on: P. falciparum 7G8^7G8 parasite line; assay: Parasite drug susceptibility assay; assay type: cell-based, Plasmodium falciparum; conditions: Plasmodium falciparum, 7G8, 72 h
Procedure, shortened: as §1

PfCRT 7G8 = target: T2, PfCRT 7G8 (Plasmodium falciparum, UniProt W7FI62); assay: Scintillation proximity assay; assay type: binding; conditions: for competition of [3H]-Arg binding (in words): 125 nM [3H]-Arg, 1 μM CQ or PPQ, 0.1 μM amodiaquine, 1 mM Arg, Lys or Leu; for EC50: half-maximal binding constant (EC50), isotopic dilution, SPA, nanodiscs, pH 7.5, isotopic dilution of [3H]-CQ or [3H]-PPQ
T2 sequence (W7FI62 1-424): T1 sequence (Q9N623 1-424 M74I/N75E/K76T/A220S/Q271E/N326S/I356T/R371I) with C72S, I74M, E75N, E271Q, S326D, T356L, I371R

PfCRT 7G8+F145I = target: T3, PfCRT 7G8+F145I (Plasmodium falciparum, UniProt W7FI62, F145I); assay: Transport; assay type: biochemical; conditions: for 1-min uptake, transport in proteoliposomes: 100 nM [3H]-drug, inwardly-directed pH gradient; for Vmax, transport in proteoliposomes: initial rates over 3 s, Michaelis-Menten fit; for transport activity (in words): proteoliposomes
T3 sequence (W7FI62 1-424 F145I): T1 sequence (Q9N623 1-424 M74I/N75E/K76T/A220S/Q271E/N326S/I356T/R371I) with C72S, I74M, E75N, F145I, E271Q, S326D, T356L, I371R

[3] = tested on: P. falciparum parasites with PfCRT haplotypes/mutations; conditions: cited from earlier work; for Associated Phenotype, mutation C350R: haplotype 7G8+C350R, this study; for Associated Phenotype, mutation C350R / Associated Phenotype, mutation C72S / Associated Phenotype, mutation F145I / Associated Phenotype, mutation G353V / Associated Phenotype, mutation H97Y / Associated Phenotype, mutation I218F / Associated Phenotype, mutation M343L / Associated Phenotype, mutation T93S / Associated Phenotype, mutation A220S / Associated Phenotype, mutation I356T/L / Associated Phenotype, mutation N326S/D / Associated Phenotype, mutation M74I / Associated Phenotype, mutation N75E / Associated Phenotype, mutation Q271E / Associated Phenotype, mutation R371I / Associated Phenotype, mutation K76T: field; for Associated Phenotype, mutation C72S: haplotype 7G8; for Associated Phenotype, mutation C101F: haplotype Dd2+C101F, lab; for Associated Phenotype, mutation F145I: haplotype Dd2+F145I; for Associated Phenotype, mutation G353V: haplotype Dd2+G353V; for Associated Phenotype, mutation H97Y: haplotype Dd2+H97Y; for Associated Phenotype, mutation I218F: haplotype Dd2+I218F; for Associated Phenotype, mutation M343L: haplotype Dd2+M343L; for Associated Phenotype, mutation T93S: haplotype Dd2+T93S; for Associated Phenotype, mutation A220S / Associated Phenotype, mutation I356T/L / Associated Phenotype, mutation N326S/D: haplotype Dd2/7G8; for Associated Phenotype, mutation M74I / Associated Phenotype, mutation N75E / Associated Phenotype, mutation Q271E / Associated Phenotype, mutation R371I: haplotype Dd2; for Associated Phenotype, mutation K76T: haplotype Dd2 and 7G8
PfCRT WT (3D7) = target: T4, PfCRT WT (3D7) (Plasmodium falciparum, UniProt Q9N623); assay: Equilibrium dialysis binding, PfCRT variant in nanodiscs; conditions: for Bmax, binding at pH 5.5 / Bmax, binding at pH 7.5: equilibrium dialysis
T4 sequence (Q9N623 1-424): T1 sequence (Q9N623 1-424 M74I/N75E/K76T/A220S/Q271E/N326S/I356T/R371I) with I74M, E75N, T76K, S220A, E271Q, S326N, T356I, I371R
Procedure, shortened: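 Saturation binding of [3H]-CQ (1 Ci/mmol) or [3H]-PPQ (2.5 Ci/mmol) by equilibrium dialysis (12,000–14,000 MWCO) with 4.2 pmol PfCRT in POPG/MSP1D1 nanodiscs (BacMam, HEK293S GnTi- cells). Kd came from global non-linear regression, N=3.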

[4] = tested on: P. falciparum 7G8^7G8+F145I parasite line; assay: Piperaquine survival assay; assay type: cell-based, Plasmodium falciparum; conditions: vs no-drug control

For `CCN(CC)CCCC(C)Nc1ccnc2cc(Cl)ccc12` (stereo not shown) [CQ, chloroquine], the IC50 [1] was 12.2 ± 0.5 nM, the “1-min uptake, transport in proteoliposomes” value (shortened to “1-min uptake, transport”) (PfCRT Dd2; 100 nM [3H]-drug, 1 min, inwardly-directed pH gradient) was 3.33 ± 0.22 nmol/mg and the “Vmax, transport in proteoliposomes” value (PfCRT Dd2; initial rates over 3 s, Michaelis-Menten fit) was 91.37 ± 2.79 nmol/mg/min. The “transport activity (in words)” value (PfCRT Dd2) was “robust transport activity”, the IC50 [2] was 83 ± 7.5 nM and the “competition of [3H]-Arg binding (in words)” value (PfCRT 7G8) was “effectively competed”. For the same compound, the EC50 (PfCRT 7G8) was ~300 nM and 297 nM, the “1-min uptake, transport” value (PfCRT 7G8+F145I) was 0.24 ± 0.05 nmol/mg and the “Vmax, transport in proteoliposomes” value (PfCRT 7G8+F145I) was 63.01 ± 3.57 nmol/mg/min. For the same compound, the “transport activity (in words)” value (PfCRT 7G8+F145I) was “reduced uptake”, the “Associated Phenotype, mutation C350R” value [3] was “S” and the “Associated Phenotype, mutation C72S” value [3] was “R”. For the same compound, the “Associated Phenotype, mutation C101F” value [3] was “S”, the “Associated Phenotype, mutation F145I” value [3] was “S” and the “Associated Phenotype, mutation G353V” value [3] was “S”. The “Associated Phenotype, mutation H97Y” value [3] was “PPQ-R (CQ-R)”, the “Associated Phenotype, mutation I218F” value [3] was “R low” and the “Associated Phenotype, mutation M343L” value [3] was “S”. The “Associated Phenotype, mutation T93S” value [3] was “PPQ-R (CQ-R)”, the “Associated Phenotype, mutation A220S” value [3] was “R” and the “Associated Phenotype, mutation I356T/L” value [3] was “R”. The “Associated Phenotype, mutation N326S/D” value [3] was “R”, the “Associated Phenotype, mutation M74I” value [3] was “R” and the “Associated Phenotype, mutation N75E” value [3] was “R”. For the same compound, the “Associated Phenotype, mutation Q271E” value [3] was “R”, the “Associated Phenotype, mutation R371I” value [3] was “R” and the “Associated Phenotype, mutation K76T” value [3] was “R”. The Kd (PfCRT WT (3D7)) was 280 ± 40 nM, the “Bmax, binding at pH 5.5” value (PfCRT WT (3D7)) was 0.40 ± 0.02 mol CQ/mol PfCRT and the “Bmax, binding at pH 7.5” value (PfCRT WT (3D7)) was 0.42 ± 0.02 mol CQ/mol PfCRT.

With `Clc1ccc2c(N3CCN(CCCN4CCN(c5ccnc6cc(Cl)ccc56)CC4)CC3)ccnc2c1` [PPQ, piperaquine] the IC50 [1] was 16.2 ± 1.3 nM, the “transport activity (in words)” value (PfCRT Dd2) was “Minimal” and the IC50 [2] was 21.4 ± 1 nM. The “PSA 3.125 nM, percent survival” value ([4]; 3.125 nM PPQ 48 h) was 95.7 ± 3.1%, the “PSA 6.25 nM, percent survival” value ([4]; 6.25 nM PPQ 48 h) was 83.4 ± 4.5% and the “PSA 12.5 nM, percent survival” value ([4]; 12.5 nM PPQ 48 h) was 62.3 ± 4.1%. The “PSA 25 nM, percent survival” value ([4]; 25 nM PPQ 48 h) was 44.5 ± 2.4%, the “PSA 50 nM, percent survival” value ([4]; 50 nM PPQ 48 h) was 8.5 ± 1.2% and the “PSA 200 nM, percent survival” value ([4]; 200 nM PPQ 48 h) was 8.6 ± 2.4%. The “PSA 400 nM, percent survival” value ([4]; 400 nM PPQ 48 h) was 12.7 ± 2.5%, the “PSA 800 nM, percent survival” value ([4]; 800 nM PPQ 48 h) was 13.1 ± 3.9% and the “PSA 1600 nM, percent survival” value ([4]; 1600 nM PPQ 48 h) was 14.7 ± 4.2%. The “competition of [3H]-Arg binding (in words)” value (PfCRT 7G8) was “effectively competed”, the EC50 (PfCRT 7G8) was ~190 nM and 190 nM and the “1-min uptake, transport” value (PfCRT 7G8+F145I) was 1.41 ± 0.12 nmol/mg. The “Vmax, transport in proteoliposomes” value (PfCRT 7G8+F145I) was 109.30 ± 7.27 nmol/mg/min, the “transport activity (in words)” value (PfCRT 7G8+F145I) was “substantially increased” and the “Associated Phenotype, mutation C350R” value [3] was “R low”. The “Associated Phenotype, mutation C72S” value [3] was “S”, the “Associated Phenotype, mutation C101F” value [3] was “R” and the “Associated Phenotype, mutation F145I” value [3] was “R”. For the same compound, the “Associated Phenotype, mutation G353V” value [3] was “R mod”, the “Associated Phenotype, mutation H97Y” value [3] was “PPQ-R (CQ-R)” and the “Associated Phenotype, mutation I218F” value [3] was “R”. For the same compound, the “Associated Phenotype, mutation M343L” value [3] was “R low”, the “Associated Phenotype, mutation T93S” value [3] was “PPQ-R (CQ-R)” and the “Associated Phenotype, mutation A220S” value [3] was “S”. The “Associated Phenotype, mutation I356T/L” value [3] was “S”, the “Associated Phenotype, mutation N326S/D” value [3] was “S” and the “Associated Phenotype, mutation M74I” value [3] was “S”. The “Associated Phenotype, mutation N75E” value [3] was “S”, the “Associated Phenotype, mutation Q271E” value [3] was “S” and the “Associated Phenotype, mutation R371I” value [3] was “S”. For the same compound, the “Associated Phenotype, mutation K76T” value [3] was “S”, the Kd (PfCRT WT (3D7)) was 260 ± 40 nM and the “Bmax, binding at pH 5.5” value (PfCRT WT (3D7)) was 0.38 ± 0.02 mol CQ/mol PfCRT. The “Bmax, binding at pH 7.5” value (PfCRT WT (3D7)) was 0.40 ± 0.02 mol CQ/mol PfCRT.
